Measured values: publication PMC6210075 (ACS Omega, 2018)

Key:
rat sEH = target: T1, rat sEH (Rattus norvegicus, UniProt P80299); experiment: sEH fluorescent inhibition assay, recombinant rat sEH; format: biochemical
T1 sequence (P80299 1-554): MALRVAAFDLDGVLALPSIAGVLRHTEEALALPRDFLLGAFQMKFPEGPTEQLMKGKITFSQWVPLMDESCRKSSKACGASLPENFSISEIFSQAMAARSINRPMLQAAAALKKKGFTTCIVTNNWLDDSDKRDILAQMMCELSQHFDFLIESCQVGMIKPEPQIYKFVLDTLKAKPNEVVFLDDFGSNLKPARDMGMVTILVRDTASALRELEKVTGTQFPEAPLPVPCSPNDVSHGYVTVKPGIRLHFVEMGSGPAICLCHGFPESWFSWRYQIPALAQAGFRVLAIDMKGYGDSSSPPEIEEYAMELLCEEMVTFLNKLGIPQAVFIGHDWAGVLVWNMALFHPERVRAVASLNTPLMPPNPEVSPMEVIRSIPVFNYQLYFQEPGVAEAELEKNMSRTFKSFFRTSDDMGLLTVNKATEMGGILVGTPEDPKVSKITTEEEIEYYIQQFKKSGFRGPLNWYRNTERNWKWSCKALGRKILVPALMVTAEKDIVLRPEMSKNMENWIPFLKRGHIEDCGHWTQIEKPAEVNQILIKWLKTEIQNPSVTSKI

human sEH = target: T2, human sEH (Homo sapiens, UniProt P34913); experiment: FRET-based displacement assay for inhibitor dissociation from sEH; format: binding
T2 sequence (P34913 1-555): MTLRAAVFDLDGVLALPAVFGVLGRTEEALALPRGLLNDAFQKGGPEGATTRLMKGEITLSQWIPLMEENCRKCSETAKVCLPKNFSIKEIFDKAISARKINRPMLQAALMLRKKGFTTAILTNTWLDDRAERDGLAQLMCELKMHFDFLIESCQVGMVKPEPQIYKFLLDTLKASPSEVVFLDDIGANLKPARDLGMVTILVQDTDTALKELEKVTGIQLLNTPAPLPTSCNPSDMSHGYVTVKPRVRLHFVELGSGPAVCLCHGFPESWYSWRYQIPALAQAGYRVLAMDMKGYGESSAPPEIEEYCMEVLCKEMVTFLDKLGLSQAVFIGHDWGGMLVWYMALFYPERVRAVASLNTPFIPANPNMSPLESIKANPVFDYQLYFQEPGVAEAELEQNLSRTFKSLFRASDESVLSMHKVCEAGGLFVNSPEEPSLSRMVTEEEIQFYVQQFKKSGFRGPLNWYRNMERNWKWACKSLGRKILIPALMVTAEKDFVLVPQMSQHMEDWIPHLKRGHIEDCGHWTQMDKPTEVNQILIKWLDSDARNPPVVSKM

FAAH = target: T3, FAAH (Mus musculus, UniProt O08914); format: in vivo; settings: mice, 1 mg/kg i.p. in DMSO, 4 h after dosing
T3 sequence (O08914 1-579): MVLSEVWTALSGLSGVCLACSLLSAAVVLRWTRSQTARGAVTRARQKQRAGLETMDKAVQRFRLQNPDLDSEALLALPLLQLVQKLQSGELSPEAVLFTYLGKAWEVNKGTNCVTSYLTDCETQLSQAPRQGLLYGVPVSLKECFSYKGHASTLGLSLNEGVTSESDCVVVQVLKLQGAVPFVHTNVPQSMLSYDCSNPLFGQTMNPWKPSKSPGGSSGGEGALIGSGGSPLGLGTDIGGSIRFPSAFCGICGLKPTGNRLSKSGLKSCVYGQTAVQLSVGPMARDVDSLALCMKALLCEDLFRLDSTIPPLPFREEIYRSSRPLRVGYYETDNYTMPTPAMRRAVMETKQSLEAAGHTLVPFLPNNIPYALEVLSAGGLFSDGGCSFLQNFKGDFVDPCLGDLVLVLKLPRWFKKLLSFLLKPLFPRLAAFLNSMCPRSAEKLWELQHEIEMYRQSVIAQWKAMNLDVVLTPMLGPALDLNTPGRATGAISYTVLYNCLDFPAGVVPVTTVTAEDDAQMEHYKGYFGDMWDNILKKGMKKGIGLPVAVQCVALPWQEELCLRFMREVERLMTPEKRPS
Procedure, shortened: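 Male Swiss Webster mice got test compound in 20 μL DMSO i.p. and were killed 4 h later. Tissue was homogenized about fivefold by weight in 20 mM phosphate, pH 7.4, 5 mM EDTA, then diluted 1000-fold (liver) or 100-fold (brain) in 100 mM phosphate, pH 8.0, 0.1% BSA. OMP (100 μM final) hydrolysis was read by fluorescence (303/394 nm) for 10 min, normalized to BCA protein, and expressed as % of vehicle.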

sEH = target: T4, sEH (Mus musculus, UniProt P34914); experiment: In vivo target engagement: residual sEH activity; settings: mice, 1 mg/kg i.p. in DMSO, 4 h after dosing
T4 sequence (P34914 1-554): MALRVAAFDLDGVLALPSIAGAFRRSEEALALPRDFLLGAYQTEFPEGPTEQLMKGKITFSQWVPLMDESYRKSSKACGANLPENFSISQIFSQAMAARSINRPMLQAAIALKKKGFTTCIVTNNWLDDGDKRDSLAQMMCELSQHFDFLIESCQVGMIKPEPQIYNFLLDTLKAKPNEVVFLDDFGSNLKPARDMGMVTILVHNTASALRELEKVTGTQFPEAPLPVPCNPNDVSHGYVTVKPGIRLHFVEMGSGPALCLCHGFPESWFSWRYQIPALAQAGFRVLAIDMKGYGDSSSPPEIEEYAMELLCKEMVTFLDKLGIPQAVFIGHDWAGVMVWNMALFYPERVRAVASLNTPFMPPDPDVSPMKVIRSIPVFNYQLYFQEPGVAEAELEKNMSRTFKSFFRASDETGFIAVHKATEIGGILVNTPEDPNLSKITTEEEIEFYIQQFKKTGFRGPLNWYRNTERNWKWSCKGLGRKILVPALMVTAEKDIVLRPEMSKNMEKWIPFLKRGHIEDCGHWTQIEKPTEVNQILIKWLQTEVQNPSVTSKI

Row | Structure (SMILES) | IC50 (rat sEH) [µM] | t1/2 (half-life on the enzyme) (human sEH; human sEH) [min] | koff (human sEH; read-out: koff × 10^–3) [s⁻¹] | residual brain FAAH activity, % of control (FAAH; brain) [%] | residual liver FAAH activity, % of control (FAAH; liver) [%] | residual brain sEH activity, % of control (sEH) [%]
1 | O=C(Nc1ccc(C(F)(F)F)cc1F)N1CCC(Cc2cccc(Oc3ccc(C(F)(F)F)cn3)c2)CC1 [compound 18] | 0.24 | 4.4 | 2.7 |  |  | 
2 | O=C(Nc1cccnc1)N1CCC(Cc2cccc(Oc3ccc(C(F)(F)F)cn3)c2)CC1 [PF-3845, reference compound] |  |  |  | 0.2 ± 0.1 | 22 ± 2 | 63 ± 14
